Data taken from ChEMBL document CHEMBL1152237, “Sequence specific and high affinity recognition of 5'-ACGCGT-3' by rationally designed pyrrole-imidazole H-pin polyamides: thermodynamic and structural studies” (Bioorg Med Chem, 2008).
Calls of active or inactive are those of the source. The calls are words filed in the database; no cut-off is given here.

How the values were obtained:
[1] = Binding affinity to 5'ACGCGT3' sequence of cognate DNA by surface plasmon resonance method
Outline: (§1)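 SPR at 25 °C in degassed MES buffer (200 mM Na+, 10 mM MES, 1 mM EDTA, surfactant P20, pH 6.25). DNA hairpins were immobilized to about 400 RU, with one flow cell left blank. Ligand (0.1–400 nM) was injected at 20 µL/min for 12.5 min, then dissociated for 20 min. The surface was regenerated with 500 mM NaCl/25 mM NaOH. Global 1:1 kinetic fit; Keq = ka/kd.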

[2] = Binding affinity to 5'ACCGGT3' sequence of non-cognate DNA by surface plasmon resonance method; outline: as §1
Nucleic Acid [3] = assay: Binding affinity to 5'AAATTT3' sequence of non-cognate DNA assessed as change in melting temperature by thermal denaturation method; type: nucleic-acid assay
Outline: (§2)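 Thermal melting in PO 0 buffer (10 mM sodium phosphate, 1 mM EDTA, pH 6.2). Oligonucleotides were reannealed first (70 °C for 1 min, then cooled to RT). Ramp from 25 to 95 °C at 0.5 °C/min, with Abs260 recorded every 0.5 °C. Tm was taken as the maximum of the first derivative, and ΔTm was the shift on ligand binding.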

Nucleic Acid [4] = assay: Binding affinity to 5'ACCGGT3' sequence of non-cognate DNA assessed as change in melting temperature by thermal denaturation method; type: nucleic-acid assay; outline: as §2
Nucleic Acid [5] = assay: Binding affinity to 5'ACGCGT3' sequence of cognate DNA assessed as change in melting temperature by thermal denaturation method; type: nucleic-acid assay; outline: as §2
[6] = Binding affinity to 5'AAATTT3' sequence of non-cognate DNA by surface plasmon resonance method; outline: as §1
[7] = Binding affinity to 5'ACGCGT3' sequence of cognate DNA assessed as exothermic enthalpy at 25 to 50 degC by isothermal titration colorimetry
[8] = Binding affinity to 5'ACCGGT3' sequence of non-cognate DNA assessed as heat change by isothermal titration colorimetry
Outline: (§3)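 ITC at 25, 30 and 35 °C. DNA (2 µM in PO 5) was titrated with ligand (0.5 mM in PO 5) in 3 µL injections every 300 s, 50 injections in total. One-site model fit, with a linear fit subtracted to remove non-specific heat. ΔG was taken from SPR Keq as −RT ln Keq.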

[9] = Binding affinity to 5'AAATTT3' sequence of non-cognate DNA assessed as heat change by isothermal titration colorimetry; outline: as §3
[10] = Binding affinity to 5'ACGCGT3' sequence of cognate DNA at 0.5 uM by DnaseI footprinting assay
Outline: (§4)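 DNA was incubated 30 min with ligand in TN buffer (10 mM Tris, 10 mM NaCl, pH 7). Digestion ran 3 min with DNase I in buffer containing NaCl, MgCl2 and MnCl2, then stopped on dry ice. Products were resolved on a 10% polyacrylamide/7.5 M urea gel and read by autoradiography.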

[11] = Binding affinity to 5'ACGTGT3' sequence of cognate DNA at 5 uM by DnaseI footprinting assay; outline: as §4

| SMILES | K [1] | K [2] | ΔTm (Nucleic Acid [3]) [°C] | ΔTm (Nucleic Acid [4]) [°C] | ΔTm (Nucleic Acid [5]) [°C] | K [6] | Activity [7] | Activity [8] | Activity [9] | Activity [10] | Activity [11] |
| --- | --- | --- | --- | --- | --- | --- | --- | --- | --- | --- | --- |
| CN(C)CCNC(=O)c1nc(NC(=O)c2cc(NC(=O)c3nc(NC=O)cn3C)cn2CCOCCOCCn2cc(NC(=O)c3nc(NC=O)cn3C)cc2C(=O)Nc2cn(C)c(C(=O)NCCN(C)C)n2)cn1C | 2 ×10¹⁰ /M | 1.1 ×10⁸ /M | 9.3 | 14.1 | > 30 | 5 ×10⁵ /M | Active | inactive | inactive | – | – |
| CN(C)CCNC(=O)c1nc(NC(=O)c2cc(NC(=O)c3nc(NC=O)cn3C)cn2C)cn1C | 1.9 ×10⁸ /M | 2.2 ×10⁵ /M | 0.9 | 1.1 | 7.8 | 5.3 ×10⁴ /M | – | inactive | inactive | – | – |
| CN(C)CCNC(=O)c1nc(NC(=O)c2cc(NC(=O)c3nc(NC(=O)c4cccn4C)cn3C)cn2C)cn1C | 7.1 ×10⁶ /M | – | 0.1 | 0.1 | 3 | – | – | – | – | Active | Active |
